Bioassay records from PubChem BioAssay.
A selection: hits, their analogues and other compounds. The true share with any hit is near 5.9%.
IDH1 mut inh: blocks human IDH1 R132H reductase activity. O75874. diaphorase/resazurin fluorescence, 60 min. inhibition, % at 10 µM. hit rate 0.18% among 70,000. AID 624101; in the data active = inhibition above about 34%; inconclusive = no clear call, values can overlap the other calls; inactive = below about 11%
Target sequence (O75874 whole entry R132H): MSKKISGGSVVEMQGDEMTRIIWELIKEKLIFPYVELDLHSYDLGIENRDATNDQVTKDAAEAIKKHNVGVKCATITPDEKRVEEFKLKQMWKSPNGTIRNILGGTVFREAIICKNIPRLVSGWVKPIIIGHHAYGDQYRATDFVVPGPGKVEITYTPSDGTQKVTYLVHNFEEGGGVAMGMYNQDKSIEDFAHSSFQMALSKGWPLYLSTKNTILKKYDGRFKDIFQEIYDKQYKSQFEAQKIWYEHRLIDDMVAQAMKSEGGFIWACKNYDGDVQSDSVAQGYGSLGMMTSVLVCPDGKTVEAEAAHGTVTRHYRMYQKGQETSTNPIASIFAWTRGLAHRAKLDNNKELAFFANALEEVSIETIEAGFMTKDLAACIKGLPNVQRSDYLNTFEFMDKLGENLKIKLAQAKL
Pf Dd2 inh: blocks growth of Plasmodium falciparum Dd2 parasites; P. falciparum Dd2 growth, SYBR Green, 72 h; hits give low values; activity change, % at 10 µM; hit rate 2.3% among 94,000; in the data active = activity change below about -80%; inconclusive = no clear call, values can overlap the other calls
T cruzi growth-1: T. cruzi proliferation inhibition | T. cruzi beta-gal in NIH3T3, GalScreen luminescence, 90 h | inhibition, % at 8.34 µM | hit rate 5.9% among 77,000 | AID 624255;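 active = mean inhibition above about 93%, with at least 55% of replicates each passing it, limit read from the data, passing the limit was not always enough; inconclusive = only one of those two conditions holds; inactive = neither condition holds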
GASC1 inh: KDM4C (human) demethylase inhibition | inhibition, % at 12.5 µM | Q9H3R0 | GST-KDM4C 2-372, H3K9me3 peptide, LANCE TR-FRET | hit rate 0.15% among 96,000;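 active = mean replicate inhibition above about 25%, with at least 55% of replicates also reaching it, limit read from the data, passing the limit was not always enough; inconclusive = only one of those two conditions met; inactive = neither condition met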
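System: N-terminal GST-fused human GASC-1 (KDM4C) fragment, residues 2-372; amount: enzyme final amount 10 nM; incubation: reaction 30 min RT, detection step 1 h RT; medium: HEPES buffer, pH 7.5, plus ascorbate; technique: LANCE TR-FRET, Eu antibody, ULight-streptavidin, EDTA, ex 340 nm, em 618/671 nm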
T cruzi growth-2: blocks T. cruzi growth in NIH3T3 host cells. shares compounds with T cruzi growth-1. T. cruzi beta-gal in NIH3T3, GalScreen luminescence, 90 h. inhibition, % at 8.35 µM. hit rate 72% among 5,600;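 active = mean replicate inhibition above about 95% and at least 55% of replicates individually reaching it, limit read from the data; inconclusive = only one of the two criteria is met; inactive = neither criterion is met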
T cruzi growth-3: Trypanosoma cruzi proliferation inhibition | shares compounds with T cruzi growth-1 | T. cruzi beta-gal in NIH3T3, GalScreen luminescence, 90 h | inhibition, % at 2.09 µM | hit rate 21% among 5,600;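 active = mean inhibition above about 95%, with at least 55% of replicates also reaching it, limit read from the data; inconclusive = meets just one of the two conditions; inactive = meets neither condition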
NIH3T3 tox: kills mouse NIH/3T3 fibroblasts; AID 651742; cytotoxicity (signal decrease), % at 8.35 µM; NIH/3T3 viability, CellTiter-Glo ATP luminescence, 90 h; hit rate 14% among 5,600; shares compounds with T cruzi growth-1;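 active = mean signal decrease across replicates above about 35% based on untreated-well scatter, with enough replicates individually passing, limit read from the data; inconclusive = no rule stated though some were filed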
NIH3T3 tox 2: cytotoxicity in mouse NIH/3T3 fibroblasts; shares compounds with T cruzi growth-1; NIH/3T3 viability, CellTiter-Glo ATP luminescence, 90 h; inhibition, % at 24.9 µM; hit rate 56% among 5,600;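 active = mean loss of cell viability signal at or above a set limit, and enough replicates individually reaching it; inconclusive = meets only the mean limit or only the replicate share; inactive = meets neither condition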
Numbers stand for hits; i = inactive; ? = inconclusive; nt = no result shown.

SMILES	IDH1 mut inh	Pf Dd2 inh	T cruzi growth-1	GASC1 inh	T cruzi growth-2	T cruzi growth-3	NIH3T3 tox	NIH3T3 tox 2
C[C@H]1CN([C@@H](C)CO)S(=O)(=O)c2ccc(C3=CCCC3)cc2O[C@@H]1CN(C)C(=O)C1CCC1	nt	i	i	i	nt	nt	nt	nt
Cc1cccc(-c2ccc([C@H]3[C@@H](CO)N4CCCCN(Cc5cccnc5)C[C@@H]34)cc2)c1	nt	i	120.5	i	?	i	i	102.9
COC(=O)c1cccc(NC(=O)C(C)Oc2ccc3c(C)cc(=O)oc3c2)c1 (stereo not given)	i	nt	nt	nt	nt	nt	nt	nt
CC(C)C#Cc1cnc2c(c1)C(=O)N([C@@H](C)CO)C[C@H](C)[C@@H](CN(C)C(=O)Nc1ccc(F)cc1)O2	i	i	i	i	nt	nt	nt	nt
O=C(Nc1ccccc1F)N1CCCCN2[C@@H](CO)[C@H](c3ccc(C#Cc4cccnc4)cc3)[C@@H]2C1	nt	i	122	i	106	i	i	38
O=C(Nc1cc(F)ccc1F)N1CCCCN2[C@@H](CO)[C@@H](c3ccc(-c4cncnc4)cc3)[C@@H]2C1	nt	i	108.2	i	i	i	i	i
COc1ccc(NC(=O)C(C)N(c2ccc(C)c(C)c2)S(C)(=O)=O)cc1 (stereo not given)	i	nt	nt	nt	nt	nt	nt	nt
OC[C@H]1[C@@H](c2ccc(-c3ccc(F)cc3)cc2)[C@@H]2CN(Cc3cccnc3)CCCCN12	nt	i	99.2	i	99.3	i	i	104.8
N#C[C@H]1[C@@H](c2ccc(C#CC3(O)CCCC3)cc2)[C@@H](CO)N1C(=O)C1CCCCC1	nt	i	i	i	nt	nt	nt	nt
CC(C)CC#Cc1ccc2c(c1)O[C@H](CN(C)C(=O)c1ccccc1F)[C@@H](C)CN([C@H](C)CO)S2(=O)=O	i	-82	88	i	103	i	i	97
C[C@H]1CCCCO[C@H](CN(C)C(=O)Nc2cccc3ccccc23)[C@@H](C)CN([C@@H](C)CO)C(=O)c2cc(NS(=O)(=O)c3ccc(Cl)cc3)ccc2O1	nt	i	?	i	97.3	119.3	i	i
COc1ccc(S(=O)(=O)N(C)C[C@H]2Oc3c(NC(=O)Nc4cccc5ccccc45)cccc3C(=O)N([C@@H](C)CO)C[C@@H]2C)cc1	i	i	100	i	112	i	i	i
C[C@@H]1CCCCO[C@H](CN(C)C(=O)Nc2ccc(F)cc2)[C@@H](C)CN([C@H](C)CO)C(=O)c2cc(NC(=O)Nc3ccc(C(F)(F)F)cc3)ccc2O1	nt	i	?	i	105	101	i	i
C[C@H]1CN([C@@H](C)CO)C(=O)Cc2cc(NC(=O)Cc3ccccc3)ccc2O[C@H]1CN(C)Cc1ccc(Cl)c(Cl)c1	i	i	?	i	100	i	i	105
CC(C)C1Cc2c(sc3nc(SCC(=O)Nc4ccc(Cl)cc4Cl)nc(N)c23)CO1 (stereo not given)	i	nt	nt	nt	nt	nt	nt	nt
CN1C(=O)c2cc(NC(=O)Cc3cccs3)ccc2OC[C@@H]2O[C@H](CC(=O)N[C@H]3CCN(Cc4ccccc4)C3)CC[C@@H]21	nt	nt	i	i	nt	nt	nt	nt
C[C@@H]1CN([C@H](C)CO)C(=O)c2cccc(N(C)C)c2O[C@H]1CN(C)Cc1ccc(C(F)(F)F)cc1	nt	i	101	i	i	i	i	103
COc1ccc(S(=O)(=O)N(C)C[C@H]2Oc3c(NC(=O)Nc4cccc5ccccc45)cccc3C(=O)N([C@H](C)CO)C[C@@H]2C)cc1	nt	i	117	nt	108	i	i	i
CC(C)(O)C(O)Cc1cc2ccc(=O)oc2cc1O (stereo not given)	i	nt	nt	nt	nt	nt	nt	nt
COc1ccc(S(=O)(=O)N(C)C[C@@H]2Oc3cc(C#CC4CC4)ccc3S(=O)(=O)N([C@H](C)CO)C[C@H]2C)cc1	nt	i	106	i	103	i	37	47
COc1cccc(-c2ccc([C@H]3[C@@H](CO)N4CCCCN(Cc5cncnc5)C[C@@H]34)cc2)c1	nt	i	i	i	nt	nt	nt	nt
C[C@@H]1CCCCO[C@@H](CN(C)Cc2ccc3c(c2)OCO3)[C@H](C)CN([C@@H](C)CO)C(=O)c2cc(NS(=O)(=O)c3ccc(Cl)cc3)ccc2O1	nt	i	i	i	nt	nt	nt	nt
COc1ccc(S(=O)(=O)N(C)C[C@@H]2OCCCC[C@@H](C)Oc3ccc(NC(=O)Cc4ccccc4)cc3C(=O)N([C@@H](C)CO)C[C@H]2C)cc1	i	i	i	i	nt	nt	nt	nt
